Source: ChEMBL document CHEMBL1126127, “Nonprostanoid prostacyclin mimetics. 2. 4,5-Diphenyloxazole derivatives” (J Med Chem, 1992)

Experiment: Inhibition of ADP-induced human platelet aggregation.
Format: functional
How it was run: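 ADP-induced aggregation of human platelets measured in platelet-rich plasma by aggregometry. Protocol follows earlier reports. IC50 values come from a single experiment or from the mean of duplicates.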

| SMILES | IC50 |
| --- | --- |
| O=C(O)COc1cccc(CSc2nc(-c3ccccc3)c(-c3ccccc3)o2)c1 | 9.6 µM |
| COc1ccc(/C=C/c2nc(-c3ccccc3)c(-c3ccccc3)o2)cc1OCC(=O)O | > 75 µM |
| O=C(O)CCCOc1ccc(-c2nc(-c3ccccc3)c(-c3ccccc3)o2)cc1 | > 80 µM |
| O=C(O)/C=C/c1cccc(OCc2nc(-c3ccccc3)c(-c3ccccc3)o2)c1 | 14 µM |
| COc1c(/C=C/c2nc(-c3ccccc3)c(-c3ccccc3)o2)cccc1OCC(=O)O | 0.5 µM |
| O=C(O)CCCOc1ccccc1/C=C/c1nc(-c2ccccc2)c(-c2ccccc2)o1 | > 75 µM |
| CCCCC[C@H](O)/C=C/[C@@H]1[C@H]2C/C(=C/CCCC(=O)O)O[C@H]2C[C@H]1O [EPOPROSTENOL] | 8 µM |
| O=C(O)COc1cccc(C#Cc2nc(-c3ccccc3)c(-c3ccccc3)o2)c1 | 60 µM |
| O=C(O)CCCCOc1ccccc1Cc1nc(-c2ccccc2)c(-c2ccccc2)o1 | > 74 µM |
| O=C(O)CCCOc1ccccc1-c1nc(-c2ccccc2)c(-c2ccccc2)o1 | > 80 µM |
| O=C(O)CCCCCCCOc1nc(-c2ccccc2)c(-c2ccccc2)n1-c1ccccc1 [OCTIMIBATE] | 1.02 µM |
| CC(C)(Oc1cccc(CCc2nc(-c3ccccc3)c(-c3ccccc3)o2)c1)C(=O)O | > 75 µM |
| O=C(O)COc1ccc(/C=C/c2nc(-c3ccccc3)c(-c3ccccc3)o2)cc1 | 10 µM |
| O=C(O)COc1cccc(/C=C\c2nc(-c3ccccc3)c(-c3ccccc3)o2)c1 | 0.18 µM |
| O=C(O)CCCOc1ccc(/C=C/c2nc(-c3ccccc3)c(-c3ccccc3)o2)cc1 | > 75 µM |
| O=C(O)CCCCOc1ccccc1-c1nc(-c2ccccc2)c(-c2ccccc2)o1 | > 77 µM |
| O=C(O)CCCOc1cccc(-c2nc(-c3ccccc3)c(-c3ccccc3)o2)c1 | 80 µM |
| O=C(O)CCCCOc1ccc(-c2nc(-c3ccccc3)c(-c3ccccc3)o2)cc1 | > 77 µM |
| O=C(O)COc1cccc(/C=C/c2nc(-c3ccccc3)c(-c3ccccc3)o2)c1 | 13 µM |
| COc1ccc(OCC(=O)O)cc1/C=C/c1nc(-c2ccccc2)c(-c2ccccc2)o1 | > 75 µM |
| O=C(O)CCCOc1cccc(/C=C/c2nc(-c3ccccc3)c(-c3ccccc3)o2)c1 | > 75 µM |
| c1ccc(-c2nc(CCc3cccc(OCC4N=NN=N4)c3)oc2-c2ccccc2)cc1 | 1.5 µM |
| O=C(O)COc1cccc(-c2nc(-c3ccccc3)c(-c3ccccc3)o2)c1 | > 84 µM |
| O=C(O)c1ccc(OCCCCc2nc(-c3ccccc3)c(-c3ccccc3)o2)cc1 | > 77 µM |
| O=C(O)c1cccc(OCCCCc2nc(-c3ccccc3)c(-c3ccccc3)o2)c1 | > 77 µM |
| O=C(O)CCCCOc1cccc(-c2nc(-c3ccccc3)c(-c3ccccc3)o2)c1 | 4.6 µM |
| O=C(O)COc1ccccc1/C=C/c1nc(-c2ccccc2)c(-c2ccccc2)o1 | > 80 µM |
| CC#CCC(C)[C@H](O)/C=C/[C@@H]1[C@H]2C/C(=C/CCCC(=O)O)C[C@H]2C[C@H]1O (stereo partly drawn) [ILOPROST] | 2 µM |

Next, values leading:

| IC50 | SMILES |
| --- | --- |
| 16 µM | O=C(O)CCc1cccc(CCc2nc(-c3ccccc3)c(-c3ccccc3)o2)c1 |
| > 76 µM | O=C(O)CCCOc1cccc(Cc2nc(-c3ccccc3)c(-c3ccccc3)o2)c1 |
| > 76 µM | O=C(O)C(CCCCCCCc1nc(-c2ccccc2)c(-c2ccccc2)o1)C(=O)O |
| 4 µM | CC(Oc1cccc(CCc2nc(-c3ccccc3)c(-c3ccccc3)o2)c1)C(=O)O (stereo not drawn) |
| > 82 µM | O=C(O)COc1ccc(Cc2nc(-c3ccccc3)c(-c3ccccc3)o2)cc1 |
| > 80 µM | O=C(O)CCc1cccc(OCc2nc(-c3ccccc3)c(-c3ccccc3)o2)c1 |
| > 75 µM | COc1ccc(OCC(=O)O)cc1CCc1nc(-c2ccccc2)c(-c2ccccc2)o1 |
| > 76 µM | O=C(O)CCCOc1ccc(Cc2nc(-c3ccccc3)c(-c3ccccc3)o2)cc1 |
| > 75 µM | O=C(O)CCCOc1ccccc1CCc1nc(-c2ccccc2)c(-c2ccccc2)o1 |
| 1.4 µM | COc1c(CCc2nc(-c3ccccc3)c(-c3ccccc3)o2)cccc1OCC(=O)O |
| > 80 µM | O=C(O)CCCCCCCCCc1nc(-c2ccccc2)c(-c2ccccc2)o1 |
| > 100 µM | O=C(O)CCCCc1nc(-c2ccccc2)c(-c2ccccc2)o1 |
| > 80 µM | O=C(O)COc1ccccc1CCc1nc(-c2ccccc2)c(-c2ccccc2)o1 |
| > 100 µM | O=C(O)CCc1nc(-c2ccccc2)c(-c2ccccc2)o1 [OXAPROZIN] |
| > 91 µM | O=C(O)CCCCCCc1nc(-c2ccccc2)c(-c2ccccc2)o1 |
| 1.2 µM | O=C(O)COc1cccc(OCc2nc(-c3ccccc3)c(-c3ccccc3)o2)c1 |
| > 75 µM | COc1ccc(CCc2nc(-c3ccccc3)c(-c3ccccc3)o2)cc1OCC(=O)O |
| > 80 µM | O=C(O)c1cccc(OCCCc2nc(-c3ccccc3)c(-c3ccccc3)o2)c1 |
| 2.5 µM | O=C(O)CCCCCCCCc1nc(-c2ccccc2)c(-c2ccccc2)o1 |
| 40 µM | O=C(O)c1ccc(OCCCc2nc(-c3ccccc3)c(-c3ccccc3)o2)cc1 |
| 9 µM | O=C(O)COc1ccc(CCc2nc(-c3ccccc3)c(-c3ccccc3)o2)cc1 |
| > 88 µM | O=C(O)CCCCCCCc1nc(-c2ccccc2)c(-c2ccccc2)o1 |
| 0.66 µM | O=C(O)/C=C/c1cccc(CCc2nc(-c3ccccc3)c(-c3ccccc3)o2)c1 |
| > 82 µM | O=C(O)COc1cccc(Cc2nc(-c3ccccc3)c(-c3ccccc3)o2)c1 |
| > 104 µM | O=C(O)CCCc1nc(-c2ccccc2)c(-c2ccccc2)o1 |
